Consider seven compounds from ChEMBL document CHEMBL1148082, “Cucurbitacins, cell adhesion inhibitors from Conobea scoparioides” (J Nat Prod, 1994).

Activity calls are given as the source filed them. The calls are words filed in the database; no cut-off is given here.

The species entered for assay [1] is Homo sapiens. In words: Inhibition of actin polymerization in fMLP-stimulated human neutrophils assessed as positive fluorescence signal at 1 uM. Summed up:
(§1)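 Human peripheral blood neutrophils were preincubated with compound for 45 min at 37° in PBS with Ca²⁺/Mg²⁺ and 10% fetal calf serum. They were then stimulated with fMLP (1 × 10⁻⁸ M final) for 1 min at 37°. Cells were fixed and permeabilized for at least 30 min at room temperature in 3% paraformaldehyde with lysophosphatidylcholine (12.5 µg/ml), pH 7.6. They were then stained with NBD-phalloidin for 15 min at 37° and analysed by flow cytometry (ex 488, em 530 nm). The value is the percent of cells with fluorescence above background.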

The species named for assay [2] is Homo sapiens. Description: Inhibition of actin polymerization in fMLP-stimulated human neutrophils assessed as positive fluorescence signal at 10 uM. Summed up:
as §1

Assay [3] has as its system JY. In words: Cytotoxicity against human JY cells assessed as inhibition of thymidine uptake at 3.3 uM by scintillation counting. In kind it is functional. The gist of the method: (§2)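 PKH26-stained JY cells were held at 37° with compound (0.3, 1.0, 3.3 or 50 μM) for 24 h and pulsed with tritiated thymidine during the last 5 h. Uptake was counted by scintillation and expressed as % inhibition.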

For assay [4], the species on record is Homo sapiens. In words: Inhibition of actin polymerization in fMLP-stimulated human neutrophils assessed as positive fluorescence signal at 0.33 uM. Summed up: as §1
The subject of assay [5] is JY. Description: Cytotoxicity against human JY cells assessed as inhibition of thymidine uptake at 1 uM by scintillation counting. It counts as functional. The gist of the method: as §2
The test system of assay [6] is JY. Description: Cytotoxicity against human JY cells assessed as inhibition of thymidine uptake at 0.3 uM by scintillation counting. It counts as functional. The gist of the method: as §2
Assay [7] is filed under the species Homo sapiens. Description: Inhibition of actin polymerization in fMLP-stimulated human neutrophils assessed as positive fluorescence signal at 3.3 uM. The gist of the method: as §1
Assay [8] has as its system JY. In words: Cytotoxicity against human JY cells up to 45 mins. In kind it is functional, cell-based. Summed up:
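Washout format: stained JY cells were treated with compounds for 45 min, matching the adhesion assay length, then washed extensively. Cells were then either incubated 24 h with a tritiated thymidine pulse in the last 5 h and scintillation counting, or run in the 48-h MTT assay.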

Assay [9] deals with JY. In words: Cytotoxicity against human JY cells after 48 hrs by MTT assay. In kind it is functional, cell-based. Summed up:
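PKH26-stained JY cells incubated at 37° with test compounds for 48 h. MTT added for the last 4 h. Cells and formazan crystals were solubilized, and colour was read on an ELISA plate reader.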
On the technique in general: Tetrazolium dyes change colour on reduction, which living cells bring about.

The test system of assay [10] is JY. In words: Cytotoxicity against human JY cells assessed as inhibition of thymidine uptake up to 5 hrs. It counts as functional, cell-based. The gist of the method:
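Proliferation assay in PKH26-stained JY cells exposed to test compounds at 37° for 5 h, with a tritiated thymidine pulse over the final 5 h. Thymidine uptake was quantitated by scintillation counting.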

For assay [11], the system named is JY. Description: Effect on cell activation in human JY cells assessed as inhibition of Ca2+ flux. In kind it is functional, cell-based. (Calcium assays in cells follow changes in intracellular calcium, usually with a dye or a luminescent sensor.)
Assay [12] has as its target Protein kinase C (PKC) (Homo sapiens) (UniProt O94806+P41743+P17252+P05129+Q05655+P05771+Q05513+Q02156+P24723+Q15139+Q04759). In words: Inhibition of PKC in human JY cells. In kind it is cell-based.
Assay [13] relates to JY. In words: Cytotoxicity against human JY cells assessed as inhibition of thymidine uptake at 50 uM by scintillation counting. In kind it is functional. The gist of the method: as §2

`C=C1[C@@H](C)[C@H]2[C@H](Cc3ccccc3)NC(=O)[C@]23OC(=O)/C=C/[C@H](O)CCC[C@@H](C)C/C=C/[C@H]3[C@@H]1O`: the inhibition came to 45.5% in the assay listed under Homo sapiens [1] and 4.2% in the assay listed under Homo sapiens [2].

As for `CC(=O)OC(C)(C)/C=C/C(=O)[C@](C)(O)[C@H]1[C@H](O)C[C@@]2(C)[C@@H]3CC=C4[C@H](C[C@H](O)C(=O)C4(C)C)[C@]3(C)C(=O)C[C@]12C` [CUCURBITACIN B], the inhibition at 3.3 µM in the assay on JY [3] is 71%. Further, the inhibition turned out to be 29.8% in the assay listed under Homo sapiens [4], 19.5% in the assay filed under Homo sapiens [1] and 9.6% in the assay filed under Homo sapiens [7]. Further, the inhibition at 1 µM with JY [5] was determined as 63%. Further, the inhibition at 0.3 µM in the assay on JY [6] stood at 39%.

Consider `CC(C)(O)/C=C/C(=O)[C@](C)(O)[C@H]1[C@H](O)C[C@@]2(C)[C@@H]3CC=C4[C@@H](C[C@H](O)C(=O)C4(C)C)[C@]3(C)C(=O)C[C@]12C` [CUCURBITACIN D], for which the inhibition at 3.3 µM with JY [3] was 58%. The inhibition in the assay filed under Homo sapiens [4] worked out at 75.2%; in the assay listed under Homo sapiens [1], 64.6%; in the assay listed under Homo sapiens [7] it was 24.3%. Also, the inhibition at 1 µM in the assay with JY [5] is 45%. The inhibition at 0.3 µM with JY [6] is 12%.

In the case of `CC(=O)OC(C)(C)/C=C/C(=O)[C@](C)(O)[C@H]1[C@H](O)C[C@@]2(C)[C@@H]3CC=C4[C@@H](C=C(O)C(=O)C4(C)C)[C@]3(C)C(=O)C[C@]12C` [CUCURBITACIN E], in the assay on JY [8], the Activity entry is “Toxic”. In addition, the result with JY [9] was Active. In addition, the outcome (in the assay on JY [10]; in the assay on JY [11]; in assay [12]) was inactive. Moreover, in the assay with JY [3], the inhibition at 3.3 µM was found to be 68%. Besides, the inhibition is 21.5% in the assay listed under Homo sapiens [4], 24.7% in the assay filed under Homo sapiens [1] and 3.8% in the assay listed under Homo sapiens [7]. Also, the inhibition at 1 µM in the assay with JY [5] came to 60%. In addition, the inhibition at 0.3 µM with JY [6] was found to be 19%.

`CC(C)(O)/C=C/C(=O)[C@](C)(O)[C@H]1[C@H](O)C[C@@]2(C)[C@@H]3CC=C4[C@@H](C=C(O)C(=O)C4(C)C)[C@]3(C)C(=O)C[C@]12C` [CUCURBITACIN I]: the result (with JY [11]; in assay [12]) was inactive. For the same compound, in the assay on JY [3], the inhibition at 3.3 µM was 58%. The values for the inhibition in the assay listed under Homo sapiens [4], in the assay listed under Homo sapiens [1] and in the assay filed under Homo sapiens [7] were 60.5%, 15.3% and 20.5%, respectively. In addition, the inhibition at 1 µM in the assay with JY [5] stood at 63%. The inhibition at 0.3 µM with JY [6] amounted to 34%.

On to `CC(C)(O)CCC(=O)[C@@](C)(O)C1[C@H](O)C[C@@]2(C)[C@@H]3CC=C4C(C=C(O)C(=O)C4(C)C)[C@]3(C)C(=O)C[C@]12C` (stereo partly specified) [CUCURBITACIN L], for which the inhibition in the assay filed under Homo sapiens [4] amounted to 86.2%; in the assay filed under Homo sapiens [1], 79.2%; in the assay listed under Homo sapiens [7], 77.7%. The inhibition at 50 µM with JY [13] came to 69%.

In the case of `CC(C)(O)CCC(=O)[C@](C)(O)[C@H]1[C@H](O)C[C@@]2(C)[C@@H]3CC=C4[C@@H](C[C@H](O)C(=O)C4(C)C)[C@]3(C)C(=O)C[C@]12C` [CUCURBITACIN R], the outcome (in the assay with JY [11]; in assay [12]) was inactive. Also, the inhibition at 3.3 µM in the assay on JY [3] is 7%. In addition, the inhibition is 79.2% in the assay listed under Homo sapiens [4], 82.8% in the assay filed under Homo sapiens [1] and 86% in the assay listed under Homo sapiens [7]. Also, the inhibition at 1 µM with JY [5] worked out at 22%. Also, in the assay with JY [6], the inhibition at 0.3 µM was 20%. Further, the inhibition at 50 µM in the assay on JY [13] stood at 74%.

The term inhibition denotes the percentage by which the read-out fell short of the control.
